Measured values reported in ChEMBL document CHEMBL3272300, “Mapping the dopamine receptor. 1. Features derived from modifications in ring E of the neuroleptic butaclamol” (J Med Chem, 1979).
Calls of active or inactive are those of the source. No cut-off for these calls is given here.

Legend:
Rattus norvegicus [1] = assay: Inhibition of epinephrine-induced mortality in ip dosed Sprague-Dawley rat compound administered 1 hr prior challenge measured over 24 hrs; format: functional
Method in brief: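 Groups of six or more rats (220–225 g) given graded ip doses; 1 h later epinephrine bitartrate 0.25 mg/kg iv, a dose lethal to untreated rats. Deaths recorded over 24 h. Protective ED50 (dose protecting 50% of rats from lethality) calculated by Litchfield–Wilcoxon method.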

Rattus norvegicus [2] = assay: Induction of catalepsy in Sprague-Dawley rat at 5 mg/kg, ip measured after 1 to 24 hrs; format: organism-based; parameters: dose 5 mg/kg, route intraperitoneal; details: in vivo
Method in brief: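 Rats (160–180 g), six per group, dosed ip at 5 mg/kg. Catalepsy scored at 1, 2, 4, 6 and 24 h by Wirth stages III and IV; highest mean cataleptic score given as percent of maximum attainable score.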

Rattus norvegicus [3] = assay: Behavioral effect in ip dosed Sprague-Dawley rat assessed as reduction in conditioned avoidance response compound administered 30 mins prior testing; format: functional
Method in brief: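 Morpurgo discrimination box: trained rats (250–400 g) must leave start chamber for lighted exit within 10 s or get shock. Two-trial control session before dosing; graded ip doses to groups of six or more; ten trials run 30 min post-injection. Avoidance failures expressed as percent of trials; ED50 = dose giving 50% failure.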

Rattus norvegicus [4] = assay: Behavioral effect in Sprague-Dawley rat assessed as inhibition of d-amphetamine-induced stereotyped behaviour at 20 mg/kg, ip administered 15 mins post challenge measured every 15 mins for 4 hrs post challenge; format: functional, organism-based; parameters: dose 20 mg/kg
Method in brief: (§1)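 Rats (160–180 g), groups of four or more, given d-amphetamine 10 mg/kg ip, then graded ip doses of test agent or vehicle 15 min later; highest dose 20 mg/kg. Behaviour scored 0 (normal), 1 (excited), 2 (stereotyped) every 15 min for 4 h after amphetamine. MED = lowest dose antagonizing all amphetamine behavioural effects over the 4-h period.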

Mus musculus = assay: Inhibition of isolation-induced fighting behaviour in ip dosed Swiss albino mouse measured after 30 mins to 3 hrs; format: functional
Method in brief: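 Albino mice (14–16 g) isolated 4–5 weeks; pairs showing maximal fighting in a morning control session were dosed ip and retested at 30 min and 3 h in 5-min observations. All-or-none: effective if no fighting episode; ED50 = dose abolishing fighting in 50% of pairs, by Litchfield–Wilcoxon.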

Rattus norvegicus [5] = assay: Behavioral effect in ip dosed Sprague-Dawley rat assessed as inhibition of d-amphetamine-induced stereotyped behaviour compound administered 15 mins post challenge measured every 15 mins for 4 hrs post challenge; format: functional; details: read-out: MED; method in brief: as §1

SMILES	ED50 (Rattus norvegicus [1]) [mg/kg]	Activity (Rattus norvegicus [2]) [%]	ED50 (Rattus norvegicus [3]) [mg/kg]	Activity (Rattus norvegicus [4])	ED50 (Mus musculus) [mg/kg]	minimal effective dose (Rattus norvegicus [5]) [mg/kg]
CC(C)(C)C1CCN2C[C@H]3c4ccccc4CCc4cccc(c43)[C@@H]2C1 (some centres not stated)	19	93	0.8	inactive	2.1	0.62
c1ccc2c(c1)CCc1cccc3c1[C@H]2CN1CCCC[C@@H]31	–	–	–	inactive	–	–
CC(C)(C)C1CCN2C[C@H]3c4ccccc4CCc4cccc(c43)[C@H]2C1 (relative stereo)	–	–	–	inactive	–	–
CC(C)(C)[C@@]1(O)CC[C@@H]2c3cccc4c3[C@@H](CN2C1)c1ccccc1CC4 (relative stereo)	–	–	–	inactive	–	–
CC(C)(C)[C@]1(O)CC[C@H]2c3cccc4c3[C@@H](CN2C1)c1ccccc1CC4 (relative stereo)	–	–	–	inactive	–	–
O[C@H]1CCN2C[C@H]3c4ccccc4CCc4cccc(c43)[C@@H]2C1 (relative stereo)	–	–	–	inactive	–	–
c1ccc2c(c1)CCc1cccc3c1[C@H]2CN1CCC2(C[C@@H]31)OCCO2 (relative stereo)	–	–	–	inactive	–	–
CC(C)(C)[C@]1(O)CCN2C[C@H]3c4ccccc4CCc4cccc(c43)[C@@H]2C1 [BUTACLAMOL]	15	60	0.64	–	1.9	0.62
